The results in this text go back to ChEMBL document CHEMBL4396972, “Glycyrrhizic acid derivatives as Dengue virus inhibitors” (Bioorg Med Chem Lett, 2019).

The subject of data set [1] is dengue virus type 2. The experiment in a line: Antiviral activity against DENV2 16681 infected in African green monkey Vero E6 cells assessed as reduction in virus induced cytopathic effect at 10 uM measured after 96 hrs by reverse phase contrast microscopy. The class given is functional, organism-based. The note with it: Vero C1008. The method, boiled down: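 Vero E6 cells in supporting DMEM infected with DENV2 strain 16681 (MOI 0.01), then treated immediately with compound at 10 μM. After 96 h incubation, cytopathic effect photographed by reverse phase-contrast microscopy and scored semi-quantitatively (−, +, ++, +++) against infected controls.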

In data set [2] the test system is dengue virus type 2. The experiment in a line: Antiviral activity against DENV2 16681 infected in African green monkey Vero E6 cells assessed as reduction in virus induced cytopathic effect measured after 96 hrs by reverse phase contrast microscopy. The data set is classed as functional, organism-based. The note with it: Vero C1008. The method, boiled down: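 Vero E6 cells in DMEM infected with DENV2 16681 at MOI 0.01, compound added immediately (screen at 10 μM, then 0, 0.1, 1, 10 μM). Photographed 96 h post infection by phase-contrast microscopy. CPE reduction scored qualitatively (−, +, ++, +++).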

Data set [3] has as its system dengue virus type 2. The data set is described as follows: Antiviral activity against DENV2 16681 infected in African green monkey Vero E6 cells assessed as inhibitory rate of NS4B positive cells at 10 uM measured after 96 hrs incubation by DAPI staining based immunofluorescence method. The class given is functional. The note with it: Dengue virus, 16681, Vero C1008, 96 h. The procedure, abridged: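 Vero E6 cells in DMEM infected with DENV2 strain 16681 at MOI 0.01, treated at once with compound (0, 0.1, 1, 10 μM), 96 h. Immunofluorescence with anti-NS4B antibody and DAPI counterstain. Infectivity taken as NS4B-positive cells over DAPI-stained total cells. Inhibitory rate = (1 − NS4B-positive % treated infected / NS4B-positive % mock-treated infected) × 100.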

The subject of data set [4] is dengue virus type 2. The experiment in a line: Antiviral activity against DENV2 16681 infected in African green monkey Vero E6 cells assessed as inhibitory rate of NS4B positive cells measured after 96 hrs incubation by DAPI staining based immunofluorescence method. The data set is classed as functional, organism-based. The note with it: for IC50: Dengue virus, 16681, Vero C1008, 96 h; for inhibition: Vero C1008. The procedure, abridged: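 Vero E6 cells in DMEM, infected with DENV2 strain 16681 at MOI 0.01 and treated with compound (0, 0.1, 1, 10 μM; single 10 μM for screening). After 96 h, immunofluorescence with anti-NS4B antibody and DAPI nuclear counterstain. Infectivity = NS4B-positive cells / DAPI-stained cells. Inhibitory rate = (1 − NS4B-positive % treated / NS4B-positive % mock-treated infected) × 100. IC50 derived from NS4B-positive percentages across concentrations.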

The nature of data set [5]: Therapeutic index, ratio of CC50 for African green monkey Vero E6 cells to IC50 for DENV2 16681 infected in African green monkey Vero E6 cells. The class given is toxicity, Vero C1008. The note with it: read-out: Ratio CC50/IC50. The procedure, abridged:
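TI = CC50/IC50. CC50 comes from the Vero E6 MTT survival test. IC50 comes from the NS4B-positive cell fraction by immunofluorescence in DENV2 16681-infected Vero E6 cells (MOI 0.01, 96 h, 0–10 μM).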

Data set [6] has as its system Vero C1008. The experiment in a line: Cytotoxicity against African green monkey Vero E6 cells assessed as reduction in survival rate measured after 48 hrs by MTT assay. The note with it: chlorocebus sabaeus, vero c1008, 48 h. The data set is classed as cell-based. The method, boiled down: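 MTT viability test on Vero E6 cells in DMEM over a range of compound concentrations. CC50 calculated from survival of treated cells relative to mock cells.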

Molecules are shown by their SMILES. Active and inactive are the calls of the source. No cut-off for these calls is given here.

In the case of `COC(=O)CC[C@H](NC(=O)[C@H]1O[C@@H](O[C@H]2[C@@H](O[C@H]3CC[C@]4(C)[C@H]5C(=O)C=C6[C@@H]7C[C@@](C)(C(=O)N[C@@H](CCC(=O)OC)C(=O)OC)CC[C@]7(C)CC[C@@]6(C)[C@]5(C)CC[C@H]4C3(C)C)O[C@H](C(=O)N[C@@H](CCC(=O)OC)C(=O)OC)[C@@H](O)[C@@H]2O)[C@H](O)[C@@H](O)[C@@H]1O)C(=O)OC`, the inhibition entry in data set [1] was “inactive”.

As for `CC1(C)[C@@H](O[C@H]2O[C@H](C(=O)N[C@@H](Cc3ccccc3)C(=O)O)[C@@H](O)[C@H](O)[C@H]2O[C@@H]2O[C@H](C(=O)N[C@@H](Cc3ccccc3)C(=O)O)[C@@H](O)[C@H](O)[C@H]2O)CC[C@]2(C)[C@H]3C(=O)C=C4[C@@H]5C[C@@](C)(C(=O)N[C@@H](Cc6ccccc6)C(=O)O)CC[C@]5(C)CC[C@@]4(C)[C@]3(C)CC[C@@H]12`, the inhibition result in data set [1] was “inactive”.

Take `COC(=O)[C@H](CCSC)NC(=O)[C@H]1O[C@@H](O[C@H]2[C@@H](O[C@H]3CC[C@]4(C)[C@H]5C(=O)C=C6[C@@H]7C[C@@](C)(C(=O)N[C@@H](CCSC)C(=O)OC)CC[C@]7(C)CC[C@@]6(C)[C@]5(C)CC[C@H]4C3(C)C)O[C@H](C(=O)N[C@@H](CCSC)C(=O)OC)[C@@H](O)[C@@H]2O)[C@H](O)[C@@H](O)[C@@H]1O`: the inhibition result in data set [2] is “Dose-dependent effect”. The inhibition at 10 µM in data set [3] was found to be 66.3%. The inhibition entry in data set [1] was “Active”. Moreover, in data set [4], the IC50 was 4.5 µM and the inhibition entry was “Dose-dependent effect”. For the same compound, in data set [5], the selectivity ratio is more than 22.2. For the same compound, the half-maximal cytotoxic concentration (CC50) in data set [6] was more than 100 µM.

For `COC(=O)[C@@H](Cc1ccccc1)NC(=O)[C@H]1O[C@@H](O[C@H]2[C@@H](O[C@H]3CC[C@]4(C)[C@H]5C(=O)C=C6[C@@H]7C[C@@](C)(C(=O)N[C@H](Cc8ccccc8)C(=O)OC)CC[C@]7(C)CC[C@@]6(C)[C@]5(C)CC[C@H]4C3(C)C)O[C@H](C(=O)N[C@H](Cc3ccccc3)C(=O)OC)[C@@H](O)[C@@H]2O)[C@H](O)[C@@H](O)[C@@H]1O`, in data set [1], the inhibition entry was “inactive”.

Regarding `COC(=O)CCCCCCCCCCNC(=O)[C@H]1O[C@@H](O[C@H]2[C@@H](O[C@H]3CC[C@]4(C)[C@H]5C(=O)C=C6[C@@H]7C[C@@](C)(C(=O)O)CC[C@]7(C)CC[C@@]6(C)[C@]5(C)CC[C@H]4C3(C)C)O[C@H](C(=O)NCCCCCCCCCCC(=O)OC)[C@@H](O)[C@@H]2O)[C@H](O)[C@@H](O)[C@@H]1O`, the inhibition entry in data set [2] was “Dose-dependent effect”. For the same compound, the inhibition at 10 µM in data set [3] worked out at 79.5%. Moreover, in data set [1], the inhibition result was “Active”. Moreover, in data set [4], the 50% inhibitory concentration (IC50) stood at 1.2 µM and the inhibition entry is “Dose-dependent effect”. In data set [5], the selectivity ratio is more than 80. The half-maximal cytotoxic concentration (CC50) in data set [6] was more than 100 µM.

For the compound `COC(=O)[C@@H](CC(C)C)NC(=O)[C@H]1O[C@@H](O[C@H]2[C@@H](O[C@H]3CC[C@]4(C)[C@H]5C(=O)C=C6[C@@H]7C[C@@](C)(C(=O)N[C@H](CC(C)C)C(=O)OC)CC[C@]7(C)CC[C@@]6(C)[C@]5(C)CC[C@H]4C3(C)C)O[C@H](C(=O)N[C@H](CC(C)C)C(=O)OC)[C@@H](O)[C@@H]2O)[C@H](O)[C@@H](O)[C@@H]1O`, the inhibition at 10 µM in data set [3] came to 53.1%. Further, the inhibition entry in data set [1] is “Active”.

Regarding `COC(=O)[C@@]1(C)CC[C@]2(C)CC[C@]3(C)C(=CC(=O)[C@@H]4[C@@]5(C)CC[C@H](O[C@H]6O[C@H](C(=O)N/N=C/c7ccc(N(C)C)cc7)[C@@H](O)[C@H](O)[C@H]6O[C@@H]6O[C@H](C(=O)N/N=C/c7ccc(N(C)C)cc7)[C@@H](O)[C@H](O)[C@H]6O)C(C)(C)[C@@H]5CC[C@]43C)[C@@H]2C1`, the inhibition result in data set [1] was “inactive”.

Regarding `COC(=O)[C@H](Cc1ccccc1)NC(=O)[C@H]1O[C@@H](O[C@H]2[C@@H](O[C@H]3CC[C@]4(C)[C@H]5C(=O)C=C6[C@@H]7C[C@@](C)(C(=O)N[C@@H](Cc8ccccc8)C(=O)OC)CC[C@]7(C)CC[C@@]6(C)[C@]5(C)CC[C@H]4C3(C)C)O[C@H](C(=O)N[C@@H](Cc3ccccc3)C(=O)OC)[C@@H](O)[C@@H]2O)[C@H](O)[C@@H](O)[C@@H]1O`, the inhibition entry in data set [1] was “inactive”.

As for `COC(=O)[C@@]1(C)CC[C@]2(C)CC[C@]3(C)C(=CC(=O)[C@@H]4[C@@]5(C)CC[C@H](O[C@H]6O[C@H](C(=O)NN)[C@@H](O)[C@H](O)[C@H]6O[C@@H]6O[C@H](C(=O)NN)[C@@H](O)[C@H](O)[C@H]6O)C(C)(C)[C@@H]5CC[C@]43C)[C@@H]2C1`, in data set [1], the inhibition entry was “inactive”.

Regarding `COC(=O)[C@H](CC(C)C)NC(=O)[C@H]1O[C@@H](O[C@H]2[C@@H](O[C@H]3CC[C@]4(C)[C@H]5C(=O)C=C6[C@@H]7C[C@@](C)(C(=O)N[C@@H](CC(C)C)C(=O)OC)CC[C@]7(C)CC[C@@]6(C)[C@]5(C)CC[C@H]4C3(C)C)O[C@H](C(=O)N[C@@H](CC(C)C)C(=O)OC)[C@@H](O)[C@@H]2O)[C@H](O)[C@@H](O)[C@@H]1O`, the inhibition entry in data set [1] was “inactive”.

Turning to `COC(=O)[C@@H](Cc1c[nH]c2ccccc12)NC(=O)[C@H]1O[C@@H](O[C@H]2[C@@H](O[C@H]3CC[C@]4(C)[C@H]5C(=O)C=C6[C@@H]7C[C@@](C)(C(=O)N[C@H](Cc8c[nH]c9ccccc89)C(=O)OC)CC[C@]7(C)CC[C@@]6(C)[C@]5(C)CC[C@H]4C3(C)C)O[C@H](C(=O)N[C@H](Cc3c[nH]c4ccccc34)C(=O)OC)[C@@H](O)[C@@H]2O)[C@H](O)[C@@H](O)[C@@H]1O`, the inhibition result in data set [1] is “inactive”.

For the compound `COC(=O)[C@@]1(C)CC[C@]2(C)CC[C@]3(C)C(=CC(=O)[C@@H]4[C@@]5(C)CC[C@H](O[C@H]6O[C@H](C(=O)N/N=C/c7ccncc7)[C@@H](O)[C@H](O)[C@H]6O[C@@H]6O[C@H](C(=O)N/N=C/c7ccncc7)[C@@H](O)[C@H](O)[C@H]6O)C(C)(C)[C@@H]5CC[C@]43C)[C@@H]2C1`, the inhibition result in data set [1] is “inactive”.

For `COC(=O)[C@@H](NC(=O)[C@H]1O[C@@H](O[C@H]2[C@@H](O[C@H]3CC[C@]4(C)[C@H]5C(=O)C=C6[C@@H]7C[C@@](C)(C(=O)N[C@H](C(=O)OC)C(C)C)CC[C@]7(C)CC[C@@]6(C)[C@]5(C)CC[C@H]4C3(C)C)O[C@H](C(=O)N[C@H](C(=O)OC)C(C)C)[C@@H](O)[C@@H]2O)[C@H](O)[C@@H](O)[C@@H]1O)C(C)C`, the inhibition result in data set [1] is “inactive”.

In the case of `COC(=O)[C@H](Cc1ccc(O)cc1)NC(=O)[C@H]1O[C@@H](O[C@H]2[C@@H](O[C@H]3CC[C@]4(C)[C@H]5C(=O)C=C6[C@@H]7C[C@@](C)(C(=O)N[C@@H](Cc8ccc(O)cc8)C(=O)OC)CC[C@]7(C)CC[C@@]6(C)[C@]5(C)CC[C@H]4C3(C)C)O[C@H](C(=O)N[C@@H](Cc3ccc(O)cc3)C(=O)OC)[C@@H](O)[C@@H]2O)[C@H](O)[C@@H](O)[C@@H]1O`, the inhibition result in data set [1] is “inactive”.

Consider `CC[C@H](C)[C@H](NC(=O)[C@H]1O[C@@H](O[C@H]2[C@@H](O[C@H]3CC[C@]4(C)[C@H]5C(=O)C=C6[C@@H]7C[C@@](C)(C(=O)N[C@H](C(=O)OC)[C@@H](C)CC)CC[C@]7(C)CC[C@@]6(C)[C@]5(C)CC[C@H]4C3(C)C)O[C@H](C(=O)N[C@H](C(=O)OC)[C@@H](C)CC)[C@@H](O)[C@@H]2O)[C@H](O)[C@@H](O)[C@@H]1O)C(=O)OC`, for which the inhibition entry in data set [1] was “inactive”.

For the compound `COC(=O)C[C@H](NC(=O)[C@H]1O[C@@H](O[C@H]2[C@@H](O[C@H]3CC[C@]4(C)[C@H]5C(=O)C=C6[C@@H]7C[C@@](C)(C(=O)O)CC[C@]7(C)CC[C@@]6(C)[C@]5(C)CC[C@H]4C3(C)C)O[C@H](C(=O)N[C@@H](CC(=O)OC)C(=O)OC)[C@@H](O)[C@@H]2O)[C@H](O)[C@@H](O)[C@@H]1O)C(=O)O`, the inhibition at 10 µM in data set [3] worked out at 35.8%. Also, the inhibition result in data set [1] is “Active”.

Turning to `COC(=O)[C@@]1(C)CC[C@]2(C)CC[C@]3(C)C(=CC(=O)[C@@H]4[C@@]5(C)CC[C@H](O[C@H]6O[C@H](C(=O)N/N=C/c7ccc(O)cc7)[C@@H](O)[C@H](O)[C@H]6O[C@@H]6O[C@H](C(=O)N/N=C/c7ccc(O)cc7)[C@@H](O)[C@H](O)[C@H]6O)C(C)(C)[C@@H]5CC[C@]43C)[C@@H]2C1`, the inhibition at 10 µM in data set [3] is 32.5%. Further, in data set [1], the inhibition result was “Active”.
